Experiment [1] deals with 5-hydroxytryptamine receptor 4 (Homo sapiens) (UniProt Q13639). Put plainly: Partial agonist activity at Rluc-tagged human 5-HT4 receptor expressed in human SH-5YSY cells co-expressing RGFP-fused to Gbeta1 assessed as inhibition of serotonin-induced coupling by BRET assay. In kind it is functional, cell-based. In general terms: Bioluminescence resonance energy transfer reports proximity on the nanometre scale.

Experiment [2] concerns the target 5-hydroxytryptamine receptor 4 (Cavia porcellus, UniProt O70528). Kind of experiment: Displacement of [3H]GR113808 from serotonin 5-HT4 receptor in Dunkin-Hartley guinea pigs striatal nuclei membranes incubated for 30 mins by liquid scintillation counting. (Loss of bound radioactivity is the signal in a displacement assay; it reports binding, not function.)
In experiment [3] the target is 5-hydroxytryptamine receptor 4 (Homo sapiens) (UniProt Q13639). Put plainly: Agonist activity at human 5-HT4R expressed in GloSensor-22F6 expressing 2B2 cells co-expressing Galpha-s assessed as increase in cAMP accumulation up to 60 mins by luminometry relative to control 5-HT. In kind it is functional, cell-based. The method, boiled down:
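Cells carrying a cAMP luminescence biosensor were additionally transduced with Gαs and human 5-HT4R, then seeded at 25 x 10³ cells/well 24 h ahead. Ligands (up to 10 µM) were added with 1 mM final IBMX.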
For orientation: Changes in cAMP serve as a functional read-out for many G protein-coupled receptors.

Consider eleven molecules from ChEMBL document CHEMBL4138046, “Multivalent ligands for the serotonin 5-HT4 receptor” (Medchemcomm, 2017).

Calls of active or inactive are those of the source. The calls are words filed in the database; no cut-off is given here.

Sequence of 5-hydroxytryptamine receptor 4 (O70528 whole entry): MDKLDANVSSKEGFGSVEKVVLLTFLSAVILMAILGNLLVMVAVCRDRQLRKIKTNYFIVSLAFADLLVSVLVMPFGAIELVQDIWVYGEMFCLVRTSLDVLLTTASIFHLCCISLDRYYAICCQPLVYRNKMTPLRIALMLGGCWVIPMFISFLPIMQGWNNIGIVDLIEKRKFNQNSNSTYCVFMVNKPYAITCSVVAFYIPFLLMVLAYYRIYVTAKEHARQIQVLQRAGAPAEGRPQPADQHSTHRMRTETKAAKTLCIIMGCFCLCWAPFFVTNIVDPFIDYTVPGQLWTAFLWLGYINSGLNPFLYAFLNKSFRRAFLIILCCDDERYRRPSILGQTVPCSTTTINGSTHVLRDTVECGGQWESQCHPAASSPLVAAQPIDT
Sequence of 5-hydroxytryptamine receptor 4 (Homo sapiens) (Q13639 whole entry, the tested form may be a part): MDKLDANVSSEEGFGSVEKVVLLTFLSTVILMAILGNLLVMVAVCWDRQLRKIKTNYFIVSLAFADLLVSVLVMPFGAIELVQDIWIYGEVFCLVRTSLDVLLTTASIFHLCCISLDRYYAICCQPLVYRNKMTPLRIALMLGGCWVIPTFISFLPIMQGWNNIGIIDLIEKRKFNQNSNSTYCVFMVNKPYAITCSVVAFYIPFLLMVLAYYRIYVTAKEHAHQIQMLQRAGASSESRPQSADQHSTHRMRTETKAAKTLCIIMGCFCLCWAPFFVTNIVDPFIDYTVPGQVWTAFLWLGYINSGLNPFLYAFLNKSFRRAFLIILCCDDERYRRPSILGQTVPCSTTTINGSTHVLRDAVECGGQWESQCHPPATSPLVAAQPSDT

As for `COc1cc(N)c(Cl)cc1C(=O)OCCN1CCC(NC(=O)NCCOCCOCCOCCOCCOCCOCCOCCOCCn2cc(CNC(=O)NCCCN(CCCCN(CCCNC(=O)NCc3cn(CCOCCOCCOCCOCCOCCOCCOCCOCCNC(=O)NC4CCN(CCOC(=O)c5cc(Cl)c(N)cc5OC)CC4)nn3)CCCNC(=O)NCc3cn(CCOCCOCCOCCOCCOCCOCCOCCOCCNC(=O)NC4CCN(CCOC(=O)c5cc(Cl)c(N)cc5OC)CC4)nn3)CCCNC(=O)NCc3cn(CCOCCOCCOCCOCCOCCOCCOCCOCCNC(=O)NC4CCN(CCOC(=O)c5cc(Cl)c(N)cc5OC)CC4)nn3)nn2)CC1`, in experiment [1], the outcome was Active. For the same molecule, in experiment [2], the Ki (as a rule, a dissociation constant, usually derived from enzyme kinetics or from competition with a known ligand) turned out to be 4.5 nM. In addition, the Ratio in experiment [3] amounted to 0.14.

Take `COc1cc(N)c(Cl)cc1C(=O)OCCN1CCC(NC(=O)NCCOCCOCCNC(=O)NCC(=O)O)CC1`: in experiment [1], the outcome was Active. In experiment [2], this molecule came in with an inhibition constant Ki of 61 nM. The Ratio in experiment [3] came out at 0.21.

Consider `COc1cc(N)c(Cl)cc1C(=O)OCCN1CCC(NC(=O)NCCOCCOCCNC(=O)NCC(=O)OCc2ccccc2)CC1`, for which, in experiment [1], the outcome was Active. This molecule also came in with an inhibition constant Ki in experiment [2] of 4 nM. Further, in experiment [3], the Ratio stood at 0.15.

`COc1cc(N)c(Cl)cc1C(=O)OCCN1CCC(NC(=O)NCCOCCOCCOCCOCCOCCOCCOCCOCCN=[N+]=[N-])CC1`: the result in experiment [1] was Active. In addition, in experiment [2], the affinity, expressed as Ki, was 121 nM. In addition, the Ratio in experiment [3] stood at 0.18.

In the case of `COc1cc(N)c(Cl)cc1C(=O)N[C@H]1CCN(CCCOc2ccc(F)cc2)C[C@H]1OC`, the outcome in experiment [1] was Active.

With `CCCCNC(=O)NC1CCN(CCOC(=O)c2cc(Cl)c(N)cc2OC)CC1`, in experiment [1], the result was Active. This molecule gave a Ki in experiment [2] of 13 nM. Also, the Ratio in experiment [3] came out at 0.24.

Take `COc1cc(N)c(Cl)cc1C(=O)OCCN1CCC(NC(=O)NCCOCCOCCOCCOCCOCCOCCOCCOCCn2cc(CNC(=O)NCCCN(C)CCCNC(=O)NCc3cn(CCOCCOCCOCCOCCOCCOCCOCCOCCNC(=O)NC4CCN(CCOC(=O)c5cc(Cl)c(N)cc5OC)CC4)nn3)nn2)CC1`: in experiment [1], the outcome was Active. In experiment [2], this molecule returned a Ki of 9 nM. Moreover, the Ratio in experiment [3] turned out to be 0.16.

Take `COc1cc(N)c(Cl)cc1C(=O)OCCN1CCC(NC(=O)OC(C)(C)C)CC1`: in experiment [1], the outcome was Active. In experiment [2], this molecule yielded a Ki of 30 nM. Besides, in experiment [3], the Ratio was found to be 0.21.

For the molecule `COc1cc(N)c(Cl)cc1C(=O)OCCCN1CCCCC1`, the outcome in experiment [1] was Active. The Ratio in experiment [3] is 0.09.

In the case of `COc1cc(N)c(Cl)cc1C(=O)OCCN1CCCCC1`, the result in experiment [1] was Active.

As to `COc1cc(N)c(Cl)cc1C(=O)OCCN1CCC(NC(=O)NCCOCCOCCNC(=O)NC2CCN(CCOC(=O)c3cc(Cl)c(N)cc3OC)CC2)CC1`, the outcome in experiment [1] was Active. For the same molecule, the affinity in experiment [2] corresponds to a Ki of 4 nM. Moreover, the Ratio in experiment [3] came out at 0.28.
